pIC50: −log10 of the molar value.

Type in all cases: functional, cell-based
The target in test [1] is T1, Sphingosine 1-phosphate receptor 3 (Homo sapiens, UniProt Q99500). Put plainly: Antagonist activity against human S1P3 receptor assessed as inhibition of S1P-induced intracellular calcium mobilization in CHO-K1 cells. In a few lines: (§1)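 CHO-K1 cells stably transfected with the S1P1, S1P2 or S1P3 receptor, grown in Ham's F12K with G418 (200 µg/mL). Cells plated at 20 000/well in Ham's medium with 1% FBS for 24 h at 37 °C, washed, then held in Ham's medium for a further 24 h. Cells are washed with HBSS containing sulfinpyrazone (0.25 mmol/L) and loaded with Fura-2.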
T1 sequence (Q99500 whole entry): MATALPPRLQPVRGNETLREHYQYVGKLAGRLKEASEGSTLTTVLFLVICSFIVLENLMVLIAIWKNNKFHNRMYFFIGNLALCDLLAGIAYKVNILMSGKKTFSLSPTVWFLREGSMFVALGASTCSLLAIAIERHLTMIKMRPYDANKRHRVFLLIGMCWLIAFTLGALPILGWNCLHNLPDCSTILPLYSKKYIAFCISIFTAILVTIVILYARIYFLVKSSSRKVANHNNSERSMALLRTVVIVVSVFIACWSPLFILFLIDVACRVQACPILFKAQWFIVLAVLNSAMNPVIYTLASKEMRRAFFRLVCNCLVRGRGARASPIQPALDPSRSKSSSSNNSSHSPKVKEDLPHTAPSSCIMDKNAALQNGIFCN

Test [2] concerns the target T1, Sphingosine 1-phosphate receptor 3. Put plainly: Antagonist activity against human S1P3 receptor assessed as inhibition of S1P-induced intracellular calcium mobilization in CHO-K1 cells at 10 uM. An outline of the steps:
as §1

The target of test [3] is T2, Sphingosine 1-phosphate receptor 1 (Homo sapiens, UniProt P21453). Put plainly: Activity at human S1P1 receptor assessed as inhibition of S1P-induced intracellular calcium mobilization in CHO-K1 cells at 10 uM. An outline of the steps:
as §1

The target of test [4] is Sphingosine 1-phosphate receptor 2 (Homo sapiens) (UniProt O95136). Put plainly: Antagonist activity against human S1P2 receptor assessed as inhibition of S1P-induced intracellular calcium mobilization in CHO-K1 cells at 10 uM. An outline of the steps:
as §1

In test [5] the target is T2, Sphingosine 1-phosphate receptor 1. Put plainly: Antagonist activity against human S1P1 receptor assessed as inhibition of S1P-induced intracellular calcium mobilization in CHO-K1 cells. An outline of the steps:
as §1

T2 sequence (P21453 whole entry): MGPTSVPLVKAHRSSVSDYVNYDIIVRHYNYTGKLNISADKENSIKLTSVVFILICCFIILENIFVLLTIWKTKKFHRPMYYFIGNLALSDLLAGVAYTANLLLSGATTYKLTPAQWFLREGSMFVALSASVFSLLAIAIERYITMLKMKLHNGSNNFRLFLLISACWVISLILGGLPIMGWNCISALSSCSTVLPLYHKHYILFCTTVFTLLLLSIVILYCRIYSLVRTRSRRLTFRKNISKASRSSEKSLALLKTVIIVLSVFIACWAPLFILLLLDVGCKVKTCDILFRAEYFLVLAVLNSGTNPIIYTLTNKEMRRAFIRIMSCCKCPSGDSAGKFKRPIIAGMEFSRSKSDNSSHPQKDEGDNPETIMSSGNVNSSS
Chain of Sphingosine 1-phosphate receptor 2 (Homo sapiens) (O95136 whole entry): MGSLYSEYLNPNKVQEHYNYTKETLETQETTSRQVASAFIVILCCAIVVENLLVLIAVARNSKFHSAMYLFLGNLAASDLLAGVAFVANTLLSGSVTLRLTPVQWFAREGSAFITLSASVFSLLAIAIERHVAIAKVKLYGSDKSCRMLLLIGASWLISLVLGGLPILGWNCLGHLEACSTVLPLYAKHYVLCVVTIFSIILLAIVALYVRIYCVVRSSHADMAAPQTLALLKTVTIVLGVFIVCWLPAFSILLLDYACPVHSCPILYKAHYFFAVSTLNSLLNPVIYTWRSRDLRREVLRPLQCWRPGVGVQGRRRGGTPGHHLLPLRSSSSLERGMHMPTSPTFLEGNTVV

For `CCCCCCCCCc1cccc(C2N[C@H](C(=O)O)CS2)c1` (some centres not stated), the pIC50 in test [1] is below 4.70.
Regarding `COc1ccc(C2N[C@H](C(=O)O)CS2)cc1COc1c(C)cc(Cl)cc1C(C)C` (some centres not stated), in test [1], the pIC50 was below 4.70.
In the case of `CCCCCCCCCCCCCCCCOc1ccc(/C(=N\NS(=O)(=O)c2cccc(C(=O)O)c2)c2ccccc2)cc1OC`, the inhibition in test [2] was 8.3%; in test [3], 1%; in test [4], -8.7%.
As for `CCCCCCCCCCCCCCCCCNc1ccc(C(=O)CC(=O)Cc2cc(C(=O)O)ccc2Oc2cc(C(=O)O)cc(C(=O)O)c2)cc1`, in test [1], the pIC50 is 5.34.
With `CCCCCCCCCCCCCC1N[C@H](C(=O)O)CS1` (some centres not stated), the inhibition in test [2] is below 10%.
As to `CCCCCCCc1cccc(C2N[C@H](C(=O)O)CS2)c1` (some centres not stated), the pIC50 in test [1] was 5.01.
Regarding `CCCCCCCCOc1ccc(/C(=N\NS(=O)(=O)c2cc(C(=O)O)cc(C(=O)O)c2)c2ccccc2)cc1OC`, the pIC50 in test [1] was 4.88. The values for the inhibition in test [3] and in test [4] were 32.9% and 14%, respectively.
Regarding `CCCCCCCCCCCCCCCCOc1ccc(/C(=N/NS(=O)(=O)c2cccc(C(=O)O)c2)c2ccccc2)cc1OC`, the HI in test [2] worked out at 34.4%. Moreover, the inhibition is 34.8% in test [3] and -0.1% in test [4].
Take `CCCCOc1ccc(/C(=N/NS(=O)(=O)c2cc(C(=O)O)cc(C(=O)O)c2)c2ccccc2)cc1OC`: the inhibition in test [2] was found to be 6.7%; in test [3] it was 24.2%; in test [4], 6.2%.
In the case of `CCCCCCCCCCC1N[C@H](C(=O)O)CS1` (some centres not stated), the pIC50 in test [1] was 4.80.
For the compound `CCCCCCCCCCCCCCCCOc1ccc(/C(=N/NS(=O)(=O)c2cc(C(=O)O)cc(C(=O)O)c2)c2ccccc2)cc1`, the pIC50 in test [1] is 5.01. Moreover, the inhibition is 17.2% in test [3] and 20.5% in test [4].
On to `CCCCCCCCCCCCCCCCOc1ccc(/C(=N/NS(=O)(=O)c2cc(C(=O)O)cc(C(=O)O)c2)N2CCCCC2)cc1OC`, for which the pIC50 in test [5] was 5.21; in test [1], 5.46. Moreover, the inhibition in test [4] was 35.9%.
Consider `CCCCCCCCCCCCCCCCCC(=O)Nc1ccc(C(=O)CC(=O)Cc2cc(C(=O)O)ccc2Oc2cc(C(=O)O)cc(C(=O)O)c2)cc1`, for which, in test [1], the pIC50 was 5.44.
`CCCCCCCc1ccc(C2N[C@H](C(=O)O)CS2)cc1` (some centres not stated): the pIC50 in test [1] was 4.88.
For the compound `CCCCCCCCCCCCCCCCOc1ccc(/C(=N\NS(=O)(=O)c2cc(C(=O)O)cc(C(=O)O)c2)c2ccccc2)cc1OC`, the pIC50 is 5.37 in test [5] and 5.45 in test [1]. The inhibition in test [4] amounted to 9.5%.
`CCCCCCCCCCCCCCCCOc1ccc(S(=O)(=O)O)cc1C(=O)O`: the negative-log IC50 (pIC50) in test [1] was 5.06.
Take `CCCCCCCCCCCCCCCCOc1ccc(/C(=N/NS(=O)(=O)c2cc(C(=O)O)cc(C(=O)O)c2)c2ccccc2)cc1OC`: the results for the pIC50 in test [5] and in test [1] were 5.18 and 5.53, respectively. In test [4], the inhibition was 40.9%.
On to `CCCCCCCCCCCC1N[C@H](C(=O)O)CS1` (some centres not stated), for which, in test [1], the pIC50 is 4.94.
For the compound `CCCCCCCCOc1ccc(/C(=N/NS(=O)(=O)c2cc(C(=O)O)cc(C(=O)O)c2)c2ccccc2)cc1OC`, the pIC50 in test [1] was 4.94. The figures for the inhibition in test [3] and in test [4] were 12.7% and -4.6%, respectively.

Values taken from ChEMBL document CHEMBL1141397, “Pharmacophore-based design of sphingosine 1-phosphate-3 receptor antagonists that include a 3,4-dialkoxybenzophenone scaffold” (J Med Chem, 2007).
